Assay results as given in ChEMBL document CHEMBL1129960, “Design, synthesis, and antiviral evaluation of 2-substituted 4,5-dichloro- and 4,6-dichloro-1-beta-D-ribofuranosylbenzimidazoles as potential agents for human cytomegalovirus infections” (J Med Chem, 1997).

Legend:
Human alphaherpesvirus 1 = experiment: Antiviral activity was measured by plaque assay against HSV-1 virus by ELISA method; format: functional, organism-based
Summary of the method: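 HSV-1 (KOS) in BSC-1 cells, 10 000 cells/well seeded in MEM(E) + 10% calf serum, overnight at 37 °C; drug in quadruplicate plus 100 pfu/well virus; 3 days at 37 °C. ELISA read-out with HRP-rabbit anti-HSV-1 and TMB, absorbance at 450/570 nm. Percent reduction vs virus-only wells; IC50 by linear regression on log concentration.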

Human betaherpesvirus 5 [1] = experiment: Concentration required for 50% inhibition of HCMV replication was measured using a Plaque reduction assay; format: functional, organism-based
Summary of the method: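 HCMV Towne (P0) plaque reduction in HFF cells, ~100 pfu/cm². After adsorption, compound in growth medium at 4–8 concentrations in duplicate wells; 7–10 days at 37 °C. Crystal violet stain, microscopic plaque count. Percent plaque reduction vs no-drug wells; IC50 by linear regression vs log concentration.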

HFF = experiment: Visual cytotoxicity was scored on HFF cells at time of HCMV plaque enumeration; format: functional, cell-based; details: Homo sapiens
Summary of the method: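 Uninfected stationary HFF cells from the HCMV plaque assay plates, inspected microscopically for cytotoxicity at the time plaques were counted (7–10 days, 37 °C).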

KB = experiment: Inhibition of KB cell growth was determined; format: functional, cell-based; details: Homo sapiens
Summary of the method: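 KB cells seeded at 3000–5000/well and incubated overnight; compound at 6–8 concentrations in quadruplicate; 48 h at 37 °C in CO2, about two population doublings. Ethanol fixation, 0.1% crystal violet stain, acidified ethanol elution, read at 570 nm. IC50 by linear regression vs log concentration.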

Human betaherpesvirus 5 [2] = experiment: Concentration required for 90% inhibition of HCMV replication was measured using a yield reduction assay; format: functional
Summary of the method: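 HCMV yield reduction in HFF cells infected at moi 0.5–1 pfu/cell. Compound in duplicate as 1:3 serial dilutions from 100 to 0.05 μM; 7 days at 37 °C. One freeze-thaw, then progeny titered by plaque count on secondary HFF plates (1:3 dilutions). IC90 from regression of percent inhibition vs log concentration.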

SMILES | IC50 (Human alphaherpesvirus 1) [µM] | IC50 (Human betaherpesvirus 5 [1]) [µM] | IC50 (HFF) [µM] | IC50 (KB) [µM] | IC90 (Human betaherpesvirus 5 [2]) [µM]
Clc1cc(Cl)c2[nH]c(Cl)nc2c1 | > 100 | 5.1 | 32 | > 100 | 
Clc1nc2c(Cl)c(Cl)ccc2[nH]1 | > 100 | 8 | 32 | 80 | 
OC[C@H]1O[C@H](n2c(Br)nc3cc(Cl)c(Cl)cc32)[C@@H](O)[C@H]1O |  |  |  | > 100 | 0.2
Nc1nc2c(Cl)cc(Cl)cc2[nH]1 | > 100 | > 100 | 100 |  | 
OC[C@H]1O[C@@H](n2c(Cl)nc3cc(Cl)c(Cl)cc32)[C@H](O)[C@@H]1O |  |  |  |  | 1.4
CSc1nc2c(Cl)cc(Cl)cc2n1C1O[C@H](CO)[C@@H](O)[C@H]1O (stereo partly drawn) | > 300 | 110 | 150 | 270 | 
[N-]=[N+]=Nc1nc2c(Cl)cc(Cl)cc2n1C1O[C@H](CO)[C@@H](O)[C@H]1O (stereo partly drawn) |  | 110 | > 100 |  | 41
OC[C@H]1OC(n2c(Br)nc3c(Cl)c(Cl)ccc32)[C@H](O)[C@@H]1O (stereo partly drawn) | > 100 | 2.4 | 161 | > 100 | 1
Nc1nc2c(Cl)cc(Cl)cc2n1C1O[C@H](CO)[C@@H](O)[C@H]1O (stereo partly drawn) | > 300 | > 100 | > 100 | > 300 | > 100
OC[C@H]1OC(n2c(Cl)nc3c(Cl)cc(Cl)cc32)[C@H](O)[C@@H]1O (stereo partly drawn) | > 300 | 10 | 77 | 230 | 4.5
OC[C@H]1OC(n2c(S)nc3c(Cl)cc(Cl)cc32)[C@H](O)[C@@H]1O (stereo partly drawn) | > 300 | > 100 | > 100 | > 300 | 
OC[C@H]1OC(n2c(Cl)nc3c(Cl)c(Cl)ccc32)[C@H](O)[C@@H]1O (stereo partly drawn) | > 100 | 16 | > 100 | > 100 | 6
OC[C@H]1OC(n2c(SCc3ccccc3)nc3c(Cl)cc(Cl)cc32)[C@H](O)[C@@H]1O (stereo partly drawn) | 140 | 41 | 32 | 122 | 
OC[C@H]1OC(n2c(Br)nc3c(Cl)cc(Cl)cc32)[C@H](O)[C@@H]1O (stereo partly drawn) | > 300 | 1.6 | 127 | 150 | 2.1
O=C(O)P(=O)(O)O [FOSCARNET] |  |  | > 100 |  | 
Nc1nc2c(ncn2COC(CO)CO)c(=O)[nH]1 [GANCICLOVIR] |  |  | > 100 | > 100 | 1.6
